Calls of active or inactive are those of the source. The rule behind the calls is not given here.
Tests used:
Format in all cases: functional
[1] = system: SK-MEL-2; test: Growth inhibition of human SK-MEL-2 cells at 10 uM after 48 hrs by SRB assay; conditions: SK-MEL-2, 48 h, read-out: GI
Outline: (§1)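 Cells grown in RPMI 1640 with 5% FBS and 2 mM L-glutamine, plated at 5000–40,000 cells/well by doubling time and preincubated 24 h (37 °C, 5% CO2); a time-zero plate is TCA-fixed. Single dose added, then 48 h incubation. Fixed with cold TCA, stained with 0.4% SRB, dye solubilized in 10 mM Tris base, absorbance at 515 nm; percent growth vs time-zero and untreated control.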

[2] = system: SNB-19; test: Growth inhibition of human SNB19 cells at 10 uM after 48 hrs by SRB assay; conditions: SNB-19, 48 h, read-out: GI
Outline: (§2)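 NCI 60-cell-line screen with a single 10 µM dose. Cells are grown in RPMI 1640 with 5% FBS and 2 mM L-glutamine, plated at 5000–40,000 cells/well according to doubling time, and preincubated 24 h at 37 °C, 5% CO2; time-zero plates are TCA-fixed at that point. Drug exposure is 48 h. Adherent cells are fixed with cold TCA, stained with 0.4% SRB in 1% acetic acid and read at 515 nm. Percent growth is calculated relative to time-zero and untreated controls and reported as GI%.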

[3] = system: CCRF-CEM; test: Growth inhibition of human CCRF-CEM cells at 10 uM after 48 hrs by SRB assay; conditions: read-out: GI; outline: as §1
[4] = system: SF-295; test: Growth inhibition of human SF295 cells at 10 uM after 48 hrs by SRB assay; conditions: SF-295, 48 h, read-out: GI; outline: as §1
[5] = system: Malme-3M; test: Growth inhibition of human MALME-3M cells at 10 uM after 48 hrs by SRB assay; conditions: read-out: GI; outline: as §1
[6] = system: NCI-H322M; test: Growth inhibition of human NCI-H322M cells at 10 uM after 48 hrs by SRB assay; conditions: read-out: GI; outline: as §1
[7] = system: MDA-MB-435; test: Growth inhibition of human MDA-MB-435 cells at 10 uM after 48 hrs by SRB assay; conditions: MDA-MB-435, 48 h, read-out: GI; outline: as §1
[8] = system: SW-620; test: Growth inhibition of human SW620 cells at 10 uM after 48 hrs by SRB assay; conditions: SW-620, 48 h, read-out: GI; outline: as §2
[9] = system: HOP-62; test: Growth inhibition of human HOP62 cells at 10 uM after 48 hrs by SRB assay; conditions: HOP-62, 48 h, read-out: GI; outline: as §1
[10] = system: HCT-116; test: Growth inhibition of human HCT116 cells at 10 uM after 48 hrs by SRB assay; conditions: HCT-116, 48 h, read-out: GI; outline: as §1
[11] = system: SF-539; test: Growth inhibition of human SF539 cells at 10 uM after 48 hrs by SRB assay; conditions: for inhibition of growth at 10 µM: SF-539, 48 h, read-out: GI; outline: as §1
[12] = system: MDA-MB-231; test: Growth inhibition of human MDA-MB-231 cells at 10 uM after 48 hrs by SRB assay; conditions: MDA-MB-231, 48 h, read-out: GI; outline: as §1
[13] = system: SNB-75; test: Growth inhibition of human SNB75 cells at 10 uM after 48 hrs by SRB assay; conditions: SNB-75, 48 h, read-out: GI; outline: as §2
[14] = system: OVCAR-5; test: Growth inhibition of human OVCAR5 cells at 10 uM after 48 hrs by SRB assay; conditions: OVCAR-5, 48 h, read-out: GI; outline: as §1
[15] = system: HOP-92; test: Growth inhibition of human HOP92 cells at 10 uM after 48 hrs by SRB assay; conditions: HOP-92, 48 h, read-out: GI; outline: as §1
[16] = system: NCI-H460; test: Growth inhibition of human NCI-H460 cells at 10 uM after 48 hrs by SRB assay; conditions: NCI-H460, 48 h, read-out: GI; outline: as §1
[17] = system: UACC-257; test: Growth inhibition of human UACC257 cells at 10 uM after 48 hrs by SRB assay; conditions: UACC-257, 48 h, read-out: GI; outline: as §2
[18] = system: NCI-H23; test: Growth inhibition of human NCI-H23 cells at 10 uM after 48 hrs by SRB assay; conditions: NCI-H23, 48 h, read-out: GI; outline: as §1
[19] = system: SR; test: Growth inhibition of human SR cells at 10 uM after 48 hrs by SRB assay; conditions: read-out: GI; outline: as §2
[20] = system: MOLT-4; test: Growth inhibition of human MOLT4 cells at 10 uM after 48 hrs by SRB assay; conditions: MOLT-4, 48 h, read-out: GI; outline: as §1
[21] = system: UO-31; test: Growth inhibition of human UO31 cells at 10 uM after 48 hrs by SRB assay; conditions: UO-31, 48 h, read-out: GI; outline: as §2
[22] = system: PC-3; test: Growth inhibition of human PC3 cells at 10 uM after 48 hrs by SRB assay; conditions: PC-3, 48 h, read-out: GI; outline: as §1
[23] = system: SN12C; test: Growth inhibition of human SN12C cells at 10 uM after 48 hrs by SRB assay; conditions: read-out: GI; outline: as §2
[24] = system: U-251; test: Growth inhibition of human U251 cells at 10 uM after 48 hrs by SRB assay; conditions: U-251, 48 h, read-out: GI; outline: as §2
[25] = system: CAKI-1; test: Growth inhibition of human Caki1 cells at 10 uM after 48 hrs by SRB assay; conditions: CAKI-1, 48 h, read-out: GI; outline: as §1
[26] = system: K562; test: Growth inhibition of human K562 cells at 10 uM after 48 hrs by SRB assay; conditions: K562, 48 h, read-out: GI; outline: as §1
[27] = system: NCI-H226; test: Growth inhibition of human NCI-H226 cells at 10 uM after 48 hrs by SRB assay; conditions: NCI-H226, 48 h, read-out: GI; outline: as §1
[28] = system: HL-60(TB); test: Growth inhibition of human HL-60(TB) cells at 10 uM after 48 hrs by SRB assay; conditions: HL-60, 48 h, read-out: GI
Outline: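 Single-concentration pass across the 60-line panel in RPMI 1640 with 5% FBS. Cells preincubated 24 h, then exposed 48 h at 37 °C, 5% CO2. Read by SRB staining with absorbance at 515 nm. Percent growth is taken relative to time-zero and untreated controls and reported as percent growth inhibition (GI %).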

[29] = system: BT-549; test: Growth inhibition of human BT549 cells at 10 uM after 48 hrs by SRB assay; conditions: BT-549, 48 h, read-out: GI; outline: as §1
[30] = system: ACHN; test: Growth inhibition of human ACHN cells at 10 uM after 48 hrs by SRB assay; conditions: read-out: GI; outline: as §1
[31] = system: RPMI-8226; test: Growth inhibition of human RPMI8226 cells at 10 uM after 48 hrs by SRB assay; conditions: RPMI-8226, 48 h, read-out: GI; outline: as §1
[32] = system: A498; test: Growth inhibition of human A498 cells at 10 uM after 48 hrs by SRB assay; conditions: for inhibition of growth at 10 µM: A498, 48 h, read-out: GI; outline: as §1
[33] = system: MCF7; test: Growth inhibition of human MCF7 cells at 10 uM after 48 hrs by SRB assay; conditions: MCF7, 48 h, read-out: GI; outline: as §1
[34] = Growth inhibition of human HCC2998 cells at 10 uM after 48 hrs by SRB assay; conditions: HCC 2998, 48 h, read-out: GI; outline: as §1

SMILES | inhibition of growth at 10 µM [1] | inhibition of growth at 10 µM [2] | inhibition of growth at 10 µM [3] | inhibition of growth at 10 µM [4] | inhibition of growth at 10 µM [5] | inhibition of growth at 10 µM [6] | inhibition of growth at 10 µM [7] | inhibition of growth at 10 µM [8] | inhibition of growth at 10 µM [9] | inhibition of growth at 10 µM [10] | inhibition of growth at 10 µM [12] | inhibition of growth at 10 µM [13] | inhibition of growth at 10 µM [14] | inhibition of growth at 10 µM [15] | inhibition of growth at 10 µM [16] | inhibition of growth at 10 µM [17] | inhibition of growth at 10 µM [18] | inhibition of growth at 10 µM [20] | inhibition of growth at 10 µM [21] | inhibition of growth at 10 µM [22] | also measured
O=c1[nH]cc(F)c(=O)[nH]1 [FLUOROURACIL] | 95.5% | 65.9% | 57.1% | 69.1% | 58.2% | 59.5% | 36.6% | 50.1% | 47.8% | 17.8% | 78.1% | 65.9% | 44.3% | 50.6% | 13% | 19.5% | 39% | 43.1% | 41.3% | 58.2% | growth inhibition (GI) [11]: Active; inhibition of growth at 10 µM [19]: 24.8%; inhibition of growth at 10 µM [23]: 54%; inhibition of growth at 10 µM [24]: 50.3%; inhibition of growth at 10 µM [25]: 39.4%; inhibition of growth at 10 µM [26]: 42.3%; inhibition of growth at 10 µM [27]: 69.5%; inhibition of growth at 10 µM [28]: 47.9%; inhibition of growth at 10 µM [29]: 37.8%; inhibition of growth at 10 µM [30]: 39.3%; inhibition of growth at 10 µM [31]: 41.4%; growth inhibition (GI) [32]: Active; inhibition of growth at 10 µM [33]: 11.5%
O=c1c2cccc3c(NCCO)ccc(c32)c2nc3ccccc3n12 | < 20% | < 20% | < 20% | < 20% | < 20% | < 20% | < 20% | < 20% | < 20% | < 20% | < 20% | < 20% | < 20% | 40% | 42.8% | < 20% | 22.2% | < 20% | 38.3% | < 20% | inhibition of growth at 10 µM [11]: < 20%; inhibition of growth at 10 µM [34]: < 20%; inhibition of growth at 10 µM [23]: < 20%; inhibition of growth at 10 µM [24]: < 20%; inhibition of growth at 10 µM [25]: < 20%; inhibition of growth at 10 µM [26]: < 20%; inhibition of growth at 10 µM [27]: < 20%; inhibition of growth at 10 µM [28]: < 20%; inhibition of growth at 10 µM [29]: < 20%; inhibition of growth at 10 µM [30]: < 20%; inhibition of growth at 10 µM [31]: 28.6%; inhibition of growth at 10 µM [32]: 32.9%; inhibition of growth at 10 µM [33]: 57.5%
O=c1c2cccc3c(N4CCCC4)ccc(c32)c2nc3ccccc3n12 | < 20% | 24% | 46.3% | 40.2% | 29.6% | < 20% | < 20% | 40.5% | 33.9% | 45.3% | 22.9% | 27% | < 20% | 59.3% | 83.9% | < 20% | 31.8% | 97.4% | 43.8% | 32.1% | inhibition of growth at 10 µM [11]: < 20%; inhibition of growth at 10 µM [34]: 29.6%; inhibition of growth at 10 µM [19]: 79.8%; inhibition of growth at 10 µM [23]: 35.2%; inhibition of growth at 10 µM [24]: 35.3%; inhibition of growth at 10 µM [25]: 48.7%; inhibition of growth at 10 µM [26]: 24%; inhibition of growth at 10 µM [27]: 44.7%; inhibition of growth at 10 µM [28]: 28%; inhibition of growth at 10 µM [29]: 28.8%; inhibition of growth at 10 µM [30]: 47.6%; inhibition of growth at 10 µM [31]: 24.3%; inhibition of growth at 10 µM [32]: 62%; inhibition of growth at 10 µM [33]: 50%

— ChEMBL document CHEMBL2424551, “Synthesis, in vitro evaluation and molecular modelling of naphthalimide analogue as anticancer agents” (2013)
